Blank lines part the entries; values can stand above or below the compound they belong to.
Key:
Format in all cases: ADME
[1] = target: T1, UDP-glucuronosyltransferase 2B15 (Homo sapiens, UniProt P54855); experiment: Drug metabolism assessed as recombinant human C-terminal His-tagged UGT2B15-mediated 13-epiestradiol-3-glucuronide/13-epiestradiol-17-glucuronide formation at 200 uM after 15 to 60 mins by HPLC analysis in presence of UDPGA; settings: recombinant enzyme, in the assay text read “UGT2B15-mediated” for “C-terminal His-tagged UGT2B15-mediated”
T1 sequence (P54855 whole entry): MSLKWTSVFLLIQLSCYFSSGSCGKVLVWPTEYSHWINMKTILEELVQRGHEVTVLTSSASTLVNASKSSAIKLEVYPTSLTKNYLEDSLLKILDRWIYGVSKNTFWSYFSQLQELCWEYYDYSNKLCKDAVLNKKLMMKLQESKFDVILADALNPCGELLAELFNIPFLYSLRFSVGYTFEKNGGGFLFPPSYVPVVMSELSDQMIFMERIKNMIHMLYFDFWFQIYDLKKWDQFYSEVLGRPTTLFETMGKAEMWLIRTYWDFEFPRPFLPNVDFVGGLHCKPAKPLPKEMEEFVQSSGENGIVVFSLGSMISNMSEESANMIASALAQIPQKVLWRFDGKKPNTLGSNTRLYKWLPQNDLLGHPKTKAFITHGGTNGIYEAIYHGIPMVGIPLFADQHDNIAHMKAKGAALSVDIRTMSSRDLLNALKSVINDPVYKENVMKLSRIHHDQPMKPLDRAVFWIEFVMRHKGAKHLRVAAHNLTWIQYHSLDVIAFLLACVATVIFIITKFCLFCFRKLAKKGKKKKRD
Procedure, shortened: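 UGT2B15 was a commercial enzyme without a His-tag, so rates were not normalized to expression. Screening used 200 μM substrate in triplicate, with membranes in 50 mM phosphate pH 7.4, 10 mM MgCl₂, 5 mM UDPGA and 10% DMSO. Incubation was 15–60 min at 37°C. The reaction was stopped with perchloric acid and analysed by HPLC. Controls lacked UDPGA.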

[2] = target: T2, UDP-glucuronosyltransferase 1A1 (Homo sapiens, UniProt P22309); experiment: Drug metabolism assessed as recombinant human C-terminal His-tagged UGT1A1-mediated 16-epiestriol-3-glucuronide formation after 15 to 60 mins by Michaelis-Menten equation analysis in presence of UDPGA; settings: recombinant enzyme
T2 sequence (P22309 whole entry): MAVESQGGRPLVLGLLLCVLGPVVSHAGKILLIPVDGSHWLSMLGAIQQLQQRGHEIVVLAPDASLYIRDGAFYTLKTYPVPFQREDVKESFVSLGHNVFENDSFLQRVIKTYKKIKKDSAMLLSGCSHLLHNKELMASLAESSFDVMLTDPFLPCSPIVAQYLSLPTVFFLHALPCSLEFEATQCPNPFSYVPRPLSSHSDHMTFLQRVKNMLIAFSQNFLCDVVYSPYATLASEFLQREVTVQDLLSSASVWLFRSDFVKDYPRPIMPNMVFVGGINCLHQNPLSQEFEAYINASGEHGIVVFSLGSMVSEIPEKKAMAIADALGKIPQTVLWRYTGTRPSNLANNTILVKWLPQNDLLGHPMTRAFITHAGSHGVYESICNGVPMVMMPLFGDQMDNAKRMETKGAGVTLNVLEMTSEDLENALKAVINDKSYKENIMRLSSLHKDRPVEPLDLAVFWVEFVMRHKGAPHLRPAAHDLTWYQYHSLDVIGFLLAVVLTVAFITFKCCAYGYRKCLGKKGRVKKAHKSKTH

[3] = Drug metabolism in human intestine microsomes assessed as 16-epiestriol-17-glucuronide formation after 15 to 60 mins by Michaelis-Menten equation analysis in presence of UDPGA
Procedure, shortened: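 Pooled human intestine microsomes (6 donors), 0.5 or 10 µg, with alamethicin at 5% of total protein. Incubated with 50 mM phosphate pH 7.4, 10 mM MgCl₂, 5 mM UDPGA and 10% DMSO for 15–60 min at 37°C. Each glucuronide regioisomer quantified by HPLC, in triplicate, with substrate consumption at or below 10%.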

[4] = target: T3, UDP-glucuronosyltransferase 1A3 (Homo sapiens, UniProt P35503); experiment: Drug metabolism assessed as recombinant human C-terminal His-tagged UGT1A3-mediated estradiol-3-glucuronide formation at 200 uM after 15 to 60 mins by HPLC analysis in presence of UDPGA; settings: recombinant enzyme
T3 sequence (P35503 whole entry): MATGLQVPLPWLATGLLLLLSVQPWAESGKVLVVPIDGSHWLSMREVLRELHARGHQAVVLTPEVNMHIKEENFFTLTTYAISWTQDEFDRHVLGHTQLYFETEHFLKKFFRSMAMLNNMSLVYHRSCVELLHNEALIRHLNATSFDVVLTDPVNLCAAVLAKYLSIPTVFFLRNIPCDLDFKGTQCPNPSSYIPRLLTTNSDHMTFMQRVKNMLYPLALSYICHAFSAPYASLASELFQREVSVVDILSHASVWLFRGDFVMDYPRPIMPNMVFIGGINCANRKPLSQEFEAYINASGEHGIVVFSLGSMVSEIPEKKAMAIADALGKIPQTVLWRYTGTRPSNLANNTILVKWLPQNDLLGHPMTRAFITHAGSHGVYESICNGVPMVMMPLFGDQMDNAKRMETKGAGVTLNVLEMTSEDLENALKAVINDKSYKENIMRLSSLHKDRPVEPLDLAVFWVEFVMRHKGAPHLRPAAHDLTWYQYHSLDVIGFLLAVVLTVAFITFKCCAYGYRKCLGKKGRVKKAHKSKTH
Procedure, shortened: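 Screening at a single substrate concentration of 200 μM, in triplicate. The reaction used 5 or 50 µg of UGT-enriched insect cell membranes in 50 mM phosphate pH 7.4 with 10 mM MgCl₂ and 5 mM UDPGA, 10% final DMSO. Incubation was 15–60 min at 37°C. Perchloric acid stopped the reaction and supernatants were analysed by HPLC. Controls lacked UDPGA. Rates were normalized to relative UGT expression level.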

Drug metabolism [1]: metabolite_detected
SMILES: C[C@@]12CC[C@@H]3c4ccc(O)cc4CC[C@H]3[C@@H]1CC[C@@H]2O

Drug metabolism [2]: 0.5 pmol/min/mg
Km [3]: 1170 µM
Vmax [3]: 2324 pmol/min/mg
SMILES: C[C@]12CC[C@@H]3c4ccc(O)cc4CC[C@H]3[C@@H]1C[C@H](O)[C@@H]2O [EPIESTRIOL]

Drug metabolism [4]: metabolite_detected
SMILES: C[C@]12CC[C@@H]3c4ccc(O)cc4CC[C@H]3[C@@H]1CC[C@@H]2O [ESTRADIOL]
